The EternaBench riboswitch data

Tested on: MS2 coat protein
Assay: apparent Kd, MS2 coat protein; higher = weaker binding; RNA-MaP array; FMN 200 µM where present
Summary of the method: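 SNAP-549-labelled MS2 coat protein, doubled from 0.7 or 1.5 nM to 3 µM, was titrated over designs transcribed by stalled E. coli RNA polymerase on Illumina sequencing-chip clusters. Titrations were run without and then with constant ligand in 100 mM Tris-HCl pH 7.5, 80 mM KCl, 4 mM MgCl2, BSA, DTT, yeast tRNA and Tween-20. The apparent Kd is the median of filtered per-cluster fits to green signal normalised to red-channel RNA signal and control-cluster median Fmax.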

[1] = designed as: OFF switch for flavin mononucleotide, no ligand
[2] = ligand present: flavin mononucleotide, designed as: OFF switch for flavin mononucleotide
[3] = designed as: ON switch for flavin mononucleotide, no ligand
[4] = ligand present: flavin mononucleotide, designed as: ON switch for flavin mononucleotide

Sequence | apparent Kd [1] [nM] | apparent Kd [2] [nM] | apparent Kd [3] [nM] | apparent Kd [4] [nM]
CAGUCUACAGGAUAUACAUGAGGAUCACCCAUGUUUAUCAACUUUCAGUAAUCCAUAUGUAGAAGGGUAGACUG | 23.9 | 79.1 |  | 
CAGCGCUGUCGAGAGGAUAUGCGGUGAUGGACAUGAGGAUCACCCAUGUUAGCGAUAGCAUUACUGUAGAAGGCUCUACAGCUGC |  |  | 30.6 | 13
UCUUUGUUUGUGAGGAUAUCGAUAAAAUGGAUUGUCGAGAAGGCACAUGAGGAUCACCCAUGUGUGGGACAGCA | 22.3 | 74.9 |  | 
UGAUCGAGAGAUCUUAGAUUCUGGUAGGAUAUACAUUAUGUAAAAUUUACAUGAGGAUCACCCAUGUAGAAGGACUAGAGUCUA | 6.19 | 14.8 |  | 
UGGCUACAUGAGGAUCACCCAUGUCAGGAUAUGCCGUUGAAUUGACAUCAACGUACGGGUAGAAGGGACUGCGU | 39.5 | 38.8 |  | 
ACAUGAGGAUCACCCAUGUAUUACAUGGUUAAGUUUAUUAACAGAAGGCGAAAUUACCACUUGAUCGAGGAUAUGUAUUCAAUU | 45 | 40.3 |  | 
GGGUACAUCGGAGGAUAUCAUGUAAAUACAUGAGGAUCACCCAUGUCGAUGGAGACAUCGGAGAUUGAGAAGGCCGAUGUACGG |  |  | 160 | 9.04
AGAGCCUCGUGAGGAUAUACAUGAGGAUCACCCAUGUAAAUGAAAGAUACGUCGAAACGACGAAUGUAGAAGGCACGAGGCUCA | 17.8 | 65.9 |  | 
UUCUUACAUGAGGAUCACCCAUGUCAGGAUAUCUCCUCACUGCGCUUGCGCAGUGAAUAGAGAAGGGACAGGCU | 51.3 | 43.8 |  | 
CUGCUCCGUGUAGGAUAUGCGUACAACCAAUAUGCAGAAGGACAUGAGGAUCACCCAUGUAUGUUAUUAUCACGUGAAGCGUCC | 22.3 | 61.1 |  | 
ACCUCACAUGAGGAUCACCCAUGUCAGGAUAUCUAUUAUUGCAGCGUUCCCGUCGCUGAGAGAAGGGACAUUAA | 14 | 16.8 |  | 
GUCUCAGCUGAGGAUAUUAUCUGGCUCGACCGAUAAGAAGGCAGUACAUGAGGAUCACCCAUGUGGUUCGUUCG | 37.6 | 84.9 |  | 
AAAUUUAACGAAGGAUAUGGUUACAUGAGGAUCACCCAUGUAUAUUUUGUGAUCUUGUUAAAGUACCAGAAGGUCGUAUACAUA | 173 | 400 |  | 
GUCUGAUUGUAGAAGGUACUUAAUACUCAUGUAACAUGAGGAUCACCCAUGUAUCAUCAAUAUUGUAAGGAUAUACAAAUCUCA |  |  | 150 | 28.4
ACGUAUCUAGGAUAUACGCUGGGUACUAUUCUCAAGUCAAGACAUGAGGAUCACCCAUGUAGAAGGAGAAGCAA | 41 | 98.4 |  | 
CCAUGGCUGUAAGGAUAUCUCUGACAAAGUCAGAGAGAAGGUACAUGAGGAUCACCCAUGUGAGGAAAACCACAUUUGCCAUGG | 9.46 | 15.7 |  | 
AUGACAGGCAAAGCGCAACGGCAAACAUGAGGAUCACCCAUGUAGGAUAUGCUACACAAAGUGUAGCAGAAGGACAUACGACGA | 36.4 | 75.2 |  | 
AGUCGGAGCAGAGGAUAUAUACAUGAGGAUCACCCAUGUAAAUGAGUAAGCUGGAAACAGCAAGUAUAGAAGGCUGCUCCGACA | 18.2 | 35.1 |  | 
GUUUAUUAUUAGAAGGUGCCAGCGAGAGCUGCACAUGAGGAUCACCCAUGUUGUCGGUGACGACGCAAGGAUAUGGUGGUGGAU |  |  | 300 | 91.5
GACAUACAUGAGGAUCACCCAUGUUCAGAAGGACAAGGAUAUGUGUGGAAACCAUACUAUACAGAAGGUGUCUGUC |  |  | 37.6 | 19.9
GAAGCACACAUUAACAUGAGGAUCACCCAUGUCAAAAGACGUGAGGAUAUGGAUCUGAAGAAGAUCCAGAAGGCACUGUGCUAA |  |  | 8.83 | 6
GCAGGUUUACGAGGAUAUGGGUGGUACGGACAUGAGGAUCACCCAUGUCUCCCAGAAGGCGUAGCCUAACAAAGAGAACAGGAG |  |  | 111 | 19.2
UUUUACAUAGGAUAUAGUCUUUUUUACAUGAGGAUCACCCAUGUCUCUCUUUUUUUUUUUCUAGAAGGAUGUUUUU | 42.9 | 30.9 |  | 
CUAAAGCGAGGAUAUACAAUAAAAGGGAAUAAGGGAAAAAAACAUGAGGAUCACCCAUGUAGAAGGCGCCGAAA | 32.2 | 30.6 |  | 

Sequence | apparent Kd [1] [nM] | apparent Kd [2] [nM] | apparent Kd [3] [nM] | apparent Kd [4] [nM]
CGCACUGAUAGAGGAUAUGUUUUACAUGAGGAUCACCCAUGUGUACAUGGAUUAAUAUAUAAGUAACAGAAGGCUAUUUGUGCG | 18.9 | 15.1 |  | 
GCAGAUCAAGUGAGGAUAUCGUCUACCUCGGUAGUCGAGAAGGCACAUGAGGAUCACCCAUGUGAUUGAUCUGC | 18.5 | 25.9 |  | 
CGGAACAUGAGGAUCACCCAUGUAGCUACUUAAAGGUGCUACAGAAGGGACAUUGCGCGUCAUGGUCAGGAUAUGUAGGGCGGA |  |  | 148 | 62.4
GGAGCCGGCCUAGGAUAUUUCAUAUUUAAACAUGAGGAUCACCCAUGUAGGCCAGAAGGCCUUGGGAAGAAGGAGGUCGGCUCC |  |  | 88.1 | 17.5
GCGUACUGAGGAUAUACAUGAGGAUCACCCAUGUGACACAGCGUUUAGUGAUGAAUUUGUAGAAGGCAGUAGGC | 146 | 219 |  | 
ACAUGAGGAUCACCCAUGUUUACAUGGAUUAUUAAUCUUUGAUAGGAUAUGUUAGUUAAGUAUUUACAGAAGGAUCAAUACCAA | 15.9 | 12.2 |  | 
ACUAUACGAGGAUAUACUGUCGGGCCUCAGACAUAAAUAAGACAUGAGGAUCACCCAUGUAGAAGGCGUUUACU | 52.6 | 114 |  | 
UGAUAGGACAGAGGAUAUACGUGCUAGAGAUACUAGCAAAAUUAAAUAACAUGAGGAUCACCCAUGUAGAAGGCUGUCCUAUCU | 5.01 | 7.01 |  | 
ACAGAGGCUGACAUGAGGAUCACCCAUGUUAGAUUGUUAUGUCAGGAUAUUAUCUGGCAACCAGAUGAGAAGGGACCCUCUGUU |  |  | 21.5 | 7.68
UUGGACGUCGUAGGAUAUGUAGGAUAUUCCUACAUGAGGAUCACCCAUGUUGAAAUGGAAGAAGGACAGAAGGACGAUGUCCAU |  |  | 56.9 | 11.8
UAUUUAAGAGGAUAUACAUGAGGAUCACCCAUGUAUAUUAAUAUACAUGAUUUUUUAUGUAGAAGGCUUGGGUA | 25.5 | 58.4 |  | 
AUCGUAACUUCGUGUCCACAUGAGGAUCACCCAUGUGCUACAAGAAGGGCCCGGGUCGGGUUAGGGCAGGAUAUUGUGUGCACA | 9.15 | 19.1 |  | 
CGAUAGGACAGAGGAUAUACACAUGAGGAUCACCCAUGUGAUUUCAGCGCGAAAGCGCCAAACAUGUAGAAGGCUGUCCUAUCG | 25.9 | 10.6 |  | 
UGUGCCUCGAGAGGAUAUUACAUGAGGAUCACCCAUGUAACAGAGGUGGAAACACCUCUGAAAUGUAAGAAGGCUCGAGGCACA | 19.1 | 29.6 |  | 
GUACUGACAGGAUAUACAUGAGGAUCACCCAUGUCCUUAUGCUGACAAAAGUCAGCGAGUAGAAGGGUCUGUAC | 101 | 603 |  | 
AAAUUCAGAGGAUAUGCGCAUAGAUAAGACUUUGUUUCUUAACAUGAGGAUCACCCAUGUAGAAGGCUGUAAAA | 19.4 | 19.8 |  | 
GGGCCCGGUGUGAGGAUAUGCUCGGGUAAACUCGGGCAGAAGGCACAUGAGGAUCACCCAUGUAAGCCGGGCCC | 13.8 | 14.6 |  | 
AACAUGAGGAUCACCCAUGUCCCACCAGAAGGCUGGCGGUCGUGAGAAAGGCCACGACAAAUAACAGAGGAUAUGGUGAAUGCA |  |  | 101 | 19.1
GGUCUGAUAUGAGGAUAUGCUCAGGAUAACUGAGCAGAAGGCAUGUGAAAACAUGAGGAUCACCCAUGUGAUCAAUACAGACCA |  |  | 141 | 23.9
UGUAUGGACAGAGGAUAUACGUGCUAGAGAUACUAGCUACAAAUCCUUACAUGAGGAUCACCCAUGUAGAAGGCUGUCCAUACU | 19.1 | 39.4 |  | 
UGGUACUAGGGAGGAUAUGGGAAGAUACAUGAGGAUCACCCAUGUUUAAGAAUGCCGAGAGACAACUAGAAGGCCCUAGUACCU |  |  | 240 | 22.2
UUAUGUUUACAAGGAUAUCAAUUAUUUAUACUUCCUACAUGAGGAUCACCCAUGUUUUUAUAUUUUGAGAAGGUGUAAUGUCGG |  |  | 38.5 | 35.4
GUAGUGUAUGUAGGAUAUGUGAACGAAACGUUCACAGAAGGACAUGAGGAUCACCCAUGUAUUACAGUCAGCAAUCUGACUGUU | 25.7 | 107 |  | 
AUCGUUCGAGAGAAGGGAACAUGAGGAUCACCCAUGUUACCUCACCUGGUGACGGAACUCCAAGUUCAGGAUAUCUCGAGCAAU | 5.38 | 8.25 |  | 
